Assays:
[1] = tested on: ERK1/2 phosphorylation in WM266.4 cells; assay: Phospho-ERK cell-based ELISA; parameters: species or system human; conditions: cellular potency greater
[2] = molecular target: ^V600EBRAF (Homo sapiens, UniProt P15056, V600E); assay: Z'-LYTE SelectScreen kinase profiling; assay type: biochemical
[3] = molecular target: BRAF (Homo sapiens, UniProt P15056); assay: Z'-LYTE SelectScreen kinase profiling; assay type: biochemical
[4] = molecular target: CRAF (Homo sapiens, UniProt P04049, Y340D/Y341D); assay: Z'-LYTE SelectScreen kinase profiling; assay type: biochemical
[5] = molecular target: LCK (Homo sapiens, UniProt P06239); assay: Z'-LYTE SelectScreen kinase profiling; assay type: biochemical
[6] = molecular target: SRC (Homo sapiens, UniProt P12931); assay: Z'-LYTE SelectScreen kinase profiling; assay type: biochemical
[7] = molecular target: p38α (Homo sapiens, UniProt Q16539); assay: Z'-LYTE SelectScreen kinase profiling; assay type: biochemical
[8] = molecular target: p38γ (Homo sapiens, UniProt P53778); assay: Z'-LYTE SelectScreen kinase profiling; assay type: biochemical
[9] = molecular target: PDGFRα (Homo sapiens, UniProt P16234); assay: Z'-LYTE SelectScreen kinase profiling; assay type: biochemical
[10] = molecular target: PDGFRβ (Homo sapiens, UniProt P09619); assay: Z'-LYTE SelectScreen kinase profiling; assay type: biochemical
[11] = molecular target: VEGFR1 (Homo sapiens, UniProt P17948); assay: Z'-LYTE SelectScreen kinase profiling; assay type: biochemical
[12] = molecular target: VEGFR2 (Homo sapiens, UniProt P35968); assay: Z'-LYTE SelectScreen kinase profiling; assay type: biochemical
[13] = molecular target: FGFR1 (Homo sapiens, UniProt P11362); assay: Z'-LYTE SelectScreen kinase profiling; assay type: biochemical
[14] = molecular target: RET (Homo sapiens, UniProt P07949); assay: Z'-LYTE SelectScreen kinase profiling; assay type: biochemical
[15] = molecular target: KIT (Homo sapiens, UniProt P10721); assay: Z'-LYTE SelectScreen kinase profiling; assay type: biochemical
[16] = molecular target: COT (Homo sapiens, UniProt P41279); assay: Z'-LYTE SelectScreen kinase profiling; assay type: biochemical
[17] = molecular target: MET (Homo sapiens, UniProt P08581); assay: Z'-LYTE SelectScreen kinase profiling; assay type: biochemical
[18] = tested on: panel of 80 kinases; assay: Selectivity profile against 80 kinase panel; assay type: biochemical, human; conditions: 1 μM 1t
In short: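 Each of 80 kinases was screened at a single 1 µM concentration using the commercial SelectScreen panel under the provider's protocols. Results were expressed as percent inhibition of kinase activity, and kinases inhibited by >70% were singled out.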

[19] = molecular target: ^T529N,V600EBRAF (Homo sapiens, UniProt P15056, T529N/V600E); assay: DELFIA kinase assay, gatekeeper mutant; assay type: biochemical; conditions: at up to 10 μM
In short: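 Full-length recombinant BRAF construct carrying the gatekeeper and activating substitutions was tested in a 96-well DELFIA assay. The assay measured direct phosphorylation of bacterially produced GST-MEK at 100 µM ATP. Reactions ran in duplicate for 45 min at 20°C, within the linear range, across an 11-concentration response curve. Each value was the mean of 3 independent assays.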

[20] = tested on: ^V600EBRAF-expressing Ba/F3 cells; assay: DNA synthesis; assay type: cell-based; conditions: Mus musculus, BaF3, 24 h, read-out: growth (DNA synthesis) inhibition
In short: (§1)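 Ba/F3 lines stably expressing the mutant BRAF were cultured in RPMI1640 with 10% FBS at 37 °C in 10% CO2. Cells (1-5 × 10^4 per well) were exposed to compound for 24 h, with 0.08 µCi [3H]-thymidine added per well for the last 4 h. Cells were then captured on glass-fibre filters and washed twice with PBS and twice with methanol. Incorporated label was counted by scintillation.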

[21] = tested on: ^T529N,V600EBRAF-expressing Ba/F3 cells; assay: DNA synthesis; assay type: cell-based; conditions: Mus musculus, BaF3, 24 h, read-out: growth (DNA synthesis) inhibition
In short: as §1

[22] = tested on: MEK and ERK phosphorylation in ^V600DBRAF WM266.4 cells; assay: Western blotting of MAPK signaling; assay type: cell-based, human; conditions: 24 h
In short: (§2)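 Cells in DMEM with 10% FBS were exposed to a concentration series for 24 h and lysed. Lysates were blotted for phospho-MEK1/2, MEK1, phospho-ERK1/2, ERK2 and cyclin D1. Detection used Alexa Fluor 680 and 800CW secondary antibodies, with quantification on an infrared scanner.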

[23] = tested on: MEK and ERK phosphorylation in BRAF wild-type D35 melanoma cells; assay: Western blotting of MAPK signaling; assay type: cell-based; conditions: 24 h, concentrations up to 10 μM
In short: as §2

[24] = tested on: MEK and ERK phosphorylation in KRAS mutant SW620 colorectal carcinoma cells; assay: Western blotting of MAPK signaling; assay type: cell-based, human; conditions: 24 h
In short: as §2

[25] = tested on: SW620 cells; assay: MTS cell proliferation assay; assay type: cell-based, human; conditions: 72 h
In short: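 SW620 cells in DMEM with 10% FBS received a range of compound concentrations for 72 h. Proliferation was quantified with MTS reagent. Seeding density was optimized so growth stayed logarithmic throughout treatment. Wells were run in quadruplicate, and comparisons used a t-test.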

[26] = tested on: cancer cell lines harboring ^V600D/EBRAF mutations; assay: SRB growth inhibition assay, cell line panel; assay type: cell-based, human; conditions: 5 d exposure, ^V600D/EBRAF mutant lines
In short: (§3)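 Growth inhibition was measured by sulforhodamine B across a panel of melanoma, colon and breast cancer cell lines after 5 d continuous exposure. Seeding density was optimized per line to keep growth logarithmic. Curves used 10-point dilution series in quadruplicate and were fitted to give IC50/GI50. Lines were grouped by BRAF/RAS mutation status for comparison.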

[27] = tested on: cell lines in which BRAF is wildtype; assay: SRB growth inhibition assay, cell line panel; assay type: cell-based, human; conditions: 5 d exposure
In short: as §3

[28] = tested on: ^V600EBRAF mutant HT29 cells; assay: SRB growth inhibition assay, cell line panel; assay type: cell-based, human
In short: as §3

[29] = tested on: SKMEL23 cells; assay: SRB growth inhibition assay, cell line panel; assay type: cell-based, human
In short: as §3

[30] = tested on: WM266.4 (^V600DBRAF) cells; assay: DNA synthesis; assay type: cell-based, human; conditions: WM266.4 cells, 0.1 μM 1t for 24 h
In short: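 Cells were grown in DMEM with 10% FBS at 37 °C in 10% CO2. They were seeded at 10^5 per well in 6-well plates and treated with 0.1 µM compound for 24 h. DNA synthesis was measured with 0.8 µCi tritiated label per well. Cells were harvested by trypsinization and an aliquot was filter-captured and scintillation-counted as for suspension cells.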

[31] = Pharmacokinetics in mice; assay type: in vivo; conditions: for concentration at 18 h: po, 10 mg/kg
In short: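 Female BALB/cAnNCrl mice over 6 weeks old were dosed i.v. at 2 mg/kg (10 ml/kg, DMSO:Tween 20:water 10:1:89). Others received 10 mg/kg by oral gavage (10 ml/kg, DMSO:water 1:19). At 5 min (i.v. only), 15 and 30 min, and 1, 3, 6 and 18 h, 3 mice per point gave heparinized blood for plasma under isoflurane. Femoral muscle was also collected. Plasma levels were compared with the mean 5-d SRB GI50 of BRAF-mutant lines.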

[32] = tested on: MEK phosphorylation in A375M xenografts; assay: Pharmacodynamics, MEK phosphorylation in tumor xenografts; assay type: in vivo, mice; conditions: single oral dose of 20 mg/kg, 4 h, A375M tumors
In short: (§4)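 Female Crl:CD1-Foxn1nu mice (>6 weeks) were inoculated s.c. with 10^7 A375M or 7 × 10^6 SW620 cells. Tumors were grown to 50–150 mm3. Groups of 3-4 mice received one 20 mg/kg oral gavage dose or vehicle and were culled 4 h later. Tumors were snap-frozen, lysed in NP40 buffer and homogenised. Equal protein was probed by quantitative fluorescent Western blot for phospho-MEK1/2 and total MEK1.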

[33] = tested on: MEK phosphorylation in SW620 xenografts; assay: as above; assay type: in vivo, mice; conditions: single p.o. dose 20 mg/kg, 4 h, KRAS mutant SW620 tumors
In short: as §4

[34] = tested on: ^V600EBRAF A375M melanoma xenografts; assay: Therapy study, xenograft growth; assay type: in vivo, mice; conditions: 20 mg/kg q.d. p.o. for 24 d, on completion of the experiment, p<0.05
In short: (§5)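 Female Crl:CD1-Foxn1nu mice (>6 weeks) were implanted s.c. with 10^7 A375M or 7 × 10^6 SW620 cells. Tumors grew to 50–150 mm3, and groups of 8 were assigned by stratified tumor volume. Mice received 20 mg/kg/d by gavage (10 ml/kg, DMSO:water 1:19) or vehicle, for 24 d (A375M) or 23 d (SW620). Calipers measured tumors every 3-4 d, and mean volume ± SEM was plotted.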

[35] = tested on: ^G12VKRAS mutant human colorectal carcinoma SW620 xenografts; assay: Therapy study, xenograft growth; assay type: in vivo, mice; conditions: 20 mg/kg daily p.o. for 23 d
In short: as §5

[36] = Tolerability in mice; assay type: in vivo
[37] = tested on: ^V600EBRAF in cells; conditions: cited from earlier work
[38] = tested on: ^V600EBRAF purified kinase; conditions: cited from earlier work
[39] = female, BALB/cAnNCrl, mouse, plasma, iv, 2 mg/kg
[40] = continuous daily dosing 20 mg/kg in therapy experiments

BRAF, sequence (P15056 whole entry): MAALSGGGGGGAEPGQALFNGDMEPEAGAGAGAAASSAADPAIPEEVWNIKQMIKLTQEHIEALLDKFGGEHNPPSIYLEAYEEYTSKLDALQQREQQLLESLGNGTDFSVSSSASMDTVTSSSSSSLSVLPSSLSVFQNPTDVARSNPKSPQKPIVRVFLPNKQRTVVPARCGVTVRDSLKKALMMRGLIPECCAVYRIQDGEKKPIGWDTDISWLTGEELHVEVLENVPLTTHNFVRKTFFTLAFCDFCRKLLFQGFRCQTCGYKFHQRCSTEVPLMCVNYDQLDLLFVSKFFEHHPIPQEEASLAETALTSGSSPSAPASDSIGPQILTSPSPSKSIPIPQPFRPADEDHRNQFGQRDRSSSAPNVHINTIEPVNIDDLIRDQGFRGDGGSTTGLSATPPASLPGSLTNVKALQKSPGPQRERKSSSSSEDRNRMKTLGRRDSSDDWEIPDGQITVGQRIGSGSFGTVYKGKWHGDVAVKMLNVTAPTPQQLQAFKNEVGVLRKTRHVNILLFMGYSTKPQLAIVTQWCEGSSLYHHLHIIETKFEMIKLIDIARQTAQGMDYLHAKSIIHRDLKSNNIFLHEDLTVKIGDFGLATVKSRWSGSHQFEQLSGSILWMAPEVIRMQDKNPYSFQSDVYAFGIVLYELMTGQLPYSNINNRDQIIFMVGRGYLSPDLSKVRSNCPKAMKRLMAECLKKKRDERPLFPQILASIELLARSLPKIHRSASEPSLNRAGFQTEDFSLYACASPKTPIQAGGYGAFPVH
VEGFR2, sequence (P35968 20-1356): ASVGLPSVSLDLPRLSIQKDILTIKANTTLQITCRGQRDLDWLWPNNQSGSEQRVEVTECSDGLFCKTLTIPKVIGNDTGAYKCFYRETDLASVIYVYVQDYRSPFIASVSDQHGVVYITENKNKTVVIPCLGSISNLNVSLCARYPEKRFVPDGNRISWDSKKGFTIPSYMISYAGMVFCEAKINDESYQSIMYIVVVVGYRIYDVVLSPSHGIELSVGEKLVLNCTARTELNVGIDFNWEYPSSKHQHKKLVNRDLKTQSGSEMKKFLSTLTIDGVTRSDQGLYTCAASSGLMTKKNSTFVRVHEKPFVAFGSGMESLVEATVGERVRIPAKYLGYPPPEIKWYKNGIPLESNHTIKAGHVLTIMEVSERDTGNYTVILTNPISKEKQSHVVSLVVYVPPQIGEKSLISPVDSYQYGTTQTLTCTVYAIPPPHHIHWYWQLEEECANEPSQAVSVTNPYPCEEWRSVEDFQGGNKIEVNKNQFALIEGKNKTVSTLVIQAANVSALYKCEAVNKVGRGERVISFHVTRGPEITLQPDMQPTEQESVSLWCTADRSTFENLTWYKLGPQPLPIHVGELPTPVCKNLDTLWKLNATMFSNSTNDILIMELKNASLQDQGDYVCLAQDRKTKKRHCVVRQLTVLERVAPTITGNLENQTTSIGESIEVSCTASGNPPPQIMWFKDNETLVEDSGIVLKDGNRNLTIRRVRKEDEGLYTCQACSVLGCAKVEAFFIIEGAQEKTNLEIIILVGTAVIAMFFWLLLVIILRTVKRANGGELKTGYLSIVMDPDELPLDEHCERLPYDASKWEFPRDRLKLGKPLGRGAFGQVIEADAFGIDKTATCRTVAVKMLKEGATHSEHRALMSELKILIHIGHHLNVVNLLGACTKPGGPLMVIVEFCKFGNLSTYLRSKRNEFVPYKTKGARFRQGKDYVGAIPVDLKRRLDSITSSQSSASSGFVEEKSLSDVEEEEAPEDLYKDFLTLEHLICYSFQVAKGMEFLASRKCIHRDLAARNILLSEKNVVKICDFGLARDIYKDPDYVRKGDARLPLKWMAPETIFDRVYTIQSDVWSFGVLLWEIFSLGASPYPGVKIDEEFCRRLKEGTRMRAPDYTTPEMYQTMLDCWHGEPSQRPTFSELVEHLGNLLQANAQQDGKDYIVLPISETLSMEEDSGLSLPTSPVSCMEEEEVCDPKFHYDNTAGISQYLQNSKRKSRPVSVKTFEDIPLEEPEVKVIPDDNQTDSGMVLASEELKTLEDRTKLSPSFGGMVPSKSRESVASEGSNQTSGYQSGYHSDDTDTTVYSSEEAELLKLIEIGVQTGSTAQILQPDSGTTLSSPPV
SRC, sequence (P12931 whole entry): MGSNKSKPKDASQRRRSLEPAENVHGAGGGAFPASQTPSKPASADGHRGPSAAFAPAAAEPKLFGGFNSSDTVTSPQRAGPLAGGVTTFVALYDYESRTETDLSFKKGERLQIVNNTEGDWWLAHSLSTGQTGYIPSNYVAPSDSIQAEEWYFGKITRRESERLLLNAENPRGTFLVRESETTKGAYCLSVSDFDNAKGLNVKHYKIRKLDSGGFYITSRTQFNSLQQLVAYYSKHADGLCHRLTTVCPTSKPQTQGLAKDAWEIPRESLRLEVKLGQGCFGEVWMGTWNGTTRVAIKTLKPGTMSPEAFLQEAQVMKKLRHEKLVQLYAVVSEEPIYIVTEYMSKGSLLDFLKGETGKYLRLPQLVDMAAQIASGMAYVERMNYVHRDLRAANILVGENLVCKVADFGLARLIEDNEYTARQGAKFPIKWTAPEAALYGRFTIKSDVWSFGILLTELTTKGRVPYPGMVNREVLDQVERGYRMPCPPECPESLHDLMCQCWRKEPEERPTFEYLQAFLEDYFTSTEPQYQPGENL
FGFR1, sequence (P11362 22-822): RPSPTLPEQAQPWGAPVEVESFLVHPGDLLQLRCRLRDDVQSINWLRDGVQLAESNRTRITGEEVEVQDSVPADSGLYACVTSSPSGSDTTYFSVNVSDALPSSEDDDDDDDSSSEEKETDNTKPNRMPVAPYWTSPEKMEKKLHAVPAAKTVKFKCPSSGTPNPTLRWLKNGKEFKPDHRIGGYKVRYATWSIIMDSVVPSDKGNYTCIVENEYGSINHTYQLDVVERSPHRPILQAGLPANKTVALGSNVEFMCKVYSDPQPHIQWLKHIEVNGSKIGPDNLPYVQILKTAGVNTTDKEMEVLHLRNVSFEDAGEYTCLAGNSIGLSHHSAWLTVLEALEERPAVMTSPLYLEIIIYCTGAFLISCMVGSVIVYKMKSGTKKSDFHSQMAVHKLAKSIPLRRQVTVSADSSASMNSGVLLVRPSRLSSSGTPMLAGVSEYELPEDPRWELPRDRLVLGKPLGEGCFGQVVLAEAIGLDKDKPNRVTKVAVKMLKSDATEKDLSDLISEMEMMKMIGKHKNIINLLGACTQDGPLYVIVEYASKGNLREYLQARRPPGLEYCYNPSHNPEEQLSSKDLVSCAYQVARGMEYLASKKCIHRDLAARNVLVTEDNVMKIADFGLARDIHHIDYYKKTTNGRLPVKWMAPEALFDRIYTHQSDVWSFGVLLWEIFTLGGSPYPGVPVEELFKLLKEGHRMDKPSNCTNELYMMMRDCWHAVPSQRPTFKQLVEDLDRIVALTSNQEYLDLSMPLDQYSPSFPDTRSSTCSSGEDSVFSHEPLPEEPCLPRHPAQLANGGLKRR
RET, sequence (P07949 29-1114): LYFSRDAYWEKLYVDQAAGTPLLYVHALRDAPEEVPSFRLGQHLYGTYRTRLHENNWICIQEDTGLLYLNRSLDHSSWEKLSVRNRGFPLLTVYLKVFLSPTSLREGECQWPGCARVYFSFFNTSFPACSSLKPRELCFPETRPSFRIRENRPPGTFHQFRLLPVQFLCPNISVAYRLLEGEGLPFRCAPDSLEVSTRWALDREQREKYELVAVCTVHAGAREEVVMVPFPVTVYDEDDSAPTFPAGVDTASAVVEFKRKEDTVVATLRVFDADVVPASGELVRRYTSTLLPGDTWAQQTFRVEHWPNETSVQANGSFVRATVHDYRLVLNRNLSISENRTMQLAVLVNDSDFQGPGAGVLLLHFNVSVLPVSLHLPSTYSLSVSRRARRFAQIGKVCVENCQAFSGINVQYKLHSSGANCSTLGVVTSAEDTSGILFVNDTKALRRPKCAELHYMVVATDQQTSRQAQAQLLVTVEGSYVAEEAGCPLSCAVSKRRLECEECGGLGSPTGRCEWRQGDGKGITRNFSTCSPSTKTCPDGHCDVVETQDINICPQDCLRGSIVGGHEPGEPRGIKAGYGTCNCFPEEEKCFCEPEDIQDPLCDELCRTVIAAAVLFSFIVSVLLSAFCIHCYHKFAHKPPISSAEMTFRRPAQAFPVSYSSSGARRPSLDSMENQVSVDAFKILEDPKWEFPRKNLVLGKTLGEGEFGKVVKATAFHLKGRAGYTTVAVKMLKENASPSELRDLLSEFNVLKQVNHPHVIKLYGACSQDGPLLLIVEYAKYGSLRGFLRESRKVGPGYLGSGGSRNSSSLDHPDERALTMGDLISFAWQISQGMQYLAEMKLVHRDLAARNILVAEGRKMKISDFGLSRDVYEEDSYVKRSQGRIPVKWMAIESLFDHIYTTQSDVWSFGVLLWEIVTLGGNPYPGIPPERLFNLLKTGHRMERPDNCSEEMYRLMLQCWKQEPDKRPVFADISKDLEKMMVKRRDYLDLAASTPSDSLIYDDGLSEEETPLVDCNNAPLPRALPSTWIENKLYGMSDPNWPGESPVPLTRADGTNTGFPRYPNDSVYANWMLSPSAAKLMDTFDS
LCK, sequence (P06239 whole entry): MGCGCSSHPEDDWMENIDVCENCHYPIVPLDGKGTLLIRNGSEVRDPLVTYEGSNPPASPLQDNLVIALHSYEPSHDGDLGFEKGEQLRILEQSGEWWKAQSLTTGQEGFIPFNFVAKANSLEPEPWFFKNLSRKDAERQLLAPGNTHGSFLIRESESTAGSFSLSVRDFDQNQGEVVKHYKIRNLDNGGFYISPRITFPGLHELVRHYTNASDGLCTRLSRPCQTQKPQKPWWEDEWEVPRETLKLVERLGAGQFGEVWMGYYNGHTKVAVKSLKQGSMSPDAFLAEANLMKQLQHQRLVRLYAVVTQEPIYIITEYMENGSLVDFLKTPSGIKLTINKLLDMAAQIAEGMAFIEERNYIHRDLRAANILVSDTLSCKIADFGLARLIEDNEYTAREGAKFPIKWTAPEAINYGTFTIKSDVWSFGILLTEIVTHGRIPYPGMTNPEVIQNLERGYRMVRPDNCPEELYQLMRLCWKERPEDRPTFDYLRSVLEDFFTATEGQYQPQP
^V600EBRAF, sequence (P15056 whole entry V600E): as the sequence (P15056 whole entry) above, with V600E counted along it

For `CSc1cc(Oc2ccnc3[nH]c(=O)cnc23)ccc1NC(=O)Nc1cc(C(C)(C)C)nn1-c1ccc(C)cc1` [Compound 1t, 1-(3-tert-butyl-1-p-tolyl-1H-pyrazol-5-yl)-3-(2-(methylthio)-4-(3-oxo-3,4-dihydropyrido[2,3-b]pyrazin-8-yloxy)phenyl)urea], the “cellular potency relative to inhibition of recombinant ^V600EBRAF in vitro” value [1] was “approximately 4 fold”, the IC50 [2] was 0.013 µM and the IC50 [3] was 0.081 µM. The “fold less active against wildtype BRAF than against ^V600EBRAF” value ([3]; SelectScreen Panel) was “more than 6 fold”, the IC50 [4] was 0.012 µM and the IC50 [5] was 0.006 µM. For the same compound, the IC50 [6] was 0.023 µM, the IC50 [7] was 0.285 µM and the IC50 [8] was 1.02 µM. It also gave an IC50 [9] of 0.439 µM, an IC50 [10] of 2.43 µM and an IC50 [11] of 5.16 µM. For the same compound, the IC50 [12] was 1 µM, the “fold less active against VEGFR2/KDR than against ^V600EBRAF” value ([12]; SelectScreen Panel) was “more than 50 fold” and the IC50 [13] was 2.58 µM. The IC50 [14] was 4.86 µM, the IC50 [15] was > 10 µM and the IC50 [16] was > 10 µM. The IC50 [17] was > 10 µM, the “inhibition of kinases in an 80 kinase panel” value [18] was “failed to inhibit most of the kinases” and the “inhibition of ^T529N,V600EBRAF kinase activity” value [19] was “not inhibited”. For the same compound, the inhibition at 1 µM [20] was 96%, the inhibition at 1 µM [21] was 21% and the “concentration inhibiting MEK and ERK phosphorylation” value [22] was 10 to 100 nM. For the same compound, the “MEK and ERK phosphorylation / cyclin D1 response” value [23] was “no such responses are observed”, the “effect on MEK and ERK phosphorylation” value [24] was “profound increase” and the effect on proliferation [25] was “small increase in proliferation”. For the same compound, the growth inhibition [26] was “inhibits the growth”, the growth inhibition [27] was “relatively ineffective” and the “sensitivity relative to the majority of the other BRAF mutant cell lines” value [28] was “less sensitive”. The “sensitivity relative to the other BRAF/RAS wildtype cells” value [29] was “considerably more sensitive”, the “inhibition of DNA synthesis” value [30] was “profound inhibition” and the concentration at 18 h ([31]; female, BALB/cAnNCrl, mouse, femoral muscle) was > 3 µM. For the same compound, the clearance [31, 39] was 0.00667 mL/min, the half-life [31, 39] was 6.8 h and the concentration at 18 h ([31]; female, BALB/cAnNCrl, mouse, plasma) was > 19 µM. For the same compound, the “plasma concentration relative to average GI50 for BRAF mutant cancer cell lines” value ([31]; mice) was “over 100 fold”, the “inhibition of MEK phosphorylation” value [32] was “observed” and the “increase in MEK phosphorylation” value [33] was 2 fold. The tumor growth inhibition [34] was 50%, the tumor growth inhibition [35] was “No inhibition of tumor growth” and the “adverse effects / body weight” value ([36]; 10 and 20 mg/kg/d p.o. for 4 d, body weight monitored a further 27 d) was “No adverse effects were observed”. The body weight loss [36, 40] was “less than 10%” and the deaths [36, 40] was “does not cause any deaths”.

For `CNC(=O)c1cc(Oc2ccc(NC(=O)Nc3ccc(Cl)c(C(F)(F)F)c3)cc2)ccn1` [sorafenib], the “activity against ^V600EBRAF in cells” value [37] is listed as 2 to 5 µM, the “fold less active in cells than against the purified kinase” value [37] is listed as “approximately 100 fold” and the “activity against the purified kinase in vitro” value [38] is listed as 40 nM.
